Test results from publication PMC4883117 (Fitoterapia, 2015).
“And” between values parts separate entries of the source, which are not always exact repeats. Equal values may be shown once. Read-outs that look alike come from different tables or passages of the source.

Tests used:
[1] = tested on: Trypanosoma brucei brucei; assay: In vitro antitrypanosomal Alamar Blue assay on T. brucei trypomastigote cultures; assay type: cell-based; conditions: for Antitrypanosomal activity IC50 / Antitrypanosomal activity IC90: T. b. brucei, 37 °C, mean ± S.D. of duplicate observations, tested range 0.4–10 μg/mL; for IC50 / IC90: Trypanosoma brucei; for IC50: read-out: Antitrypanosomal activity IC50; for IC90: read-out: Antitrypanosomal activity IC90
Method in brief: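 T. b. brucei trypomastigotes seeded at 2 × 10^6 cell/mL and exposed to test compound at three concentrations (40–1.6 or […]). Incubated 72 h at 37 °C, then parasite growth read by Alamar Blue. IC50 and IC90 were fitted from dose–response curves and given as mean ± S.D. of duplicate observations. Difluoromethylornithine served as positive control.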

THP1 cells = assay: Cytotoxicity against THP1 cell cultures; assay type: cell-based, human
[2] = Cytotoxicity against THP1 cell cultures; assay type: cell-based, human; conditions: human, THP1 cells
μ-opioid receptors = μ-opioid receptors (Homo sapiens, UniProt P35372); assay: Opioid receptor radioligand binding assay; conditions: for Ki: read-out: μ-opioid receptor Ki; for IC50: read-out: μ-opioid receptor binding IC50
μ-opioid receptors, sequence (P35372 whole entry): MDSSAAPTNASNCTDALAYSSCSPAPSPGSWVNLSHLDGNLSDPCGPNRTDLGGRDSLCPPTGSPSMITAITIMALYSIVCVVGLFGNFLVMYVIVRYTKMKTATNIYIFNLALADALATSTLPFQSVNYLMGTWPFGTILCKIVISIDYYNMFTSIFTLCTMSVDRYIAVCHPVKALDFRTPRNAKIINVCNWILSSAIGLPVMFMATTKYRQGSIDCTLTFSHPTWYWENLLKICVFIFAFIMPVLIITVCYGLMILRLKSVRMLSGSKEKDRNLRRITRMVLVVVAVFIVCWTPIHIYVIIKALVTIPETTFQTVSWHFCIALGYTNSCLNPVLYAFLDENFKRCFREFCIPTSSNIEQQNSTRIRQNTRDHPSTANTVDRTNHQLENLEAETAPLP

Row | Compound | Antitrypanosomal activity IC50 ([1]; 72 h) [µg/mL] | Antitrypanosomal activity IC90 ([1]; 72 h) [µg/mL] | antitrypanosomal activity (in words) ([1]; tested concentrations range 0.32–8.23 μM) | THP1 cell toxicity IC50 (THP1 cells) [µg/mL] | IC50 ([1]; 72 h) [µg/mL] | IC90 ([1]; 72 h) [µg/mL] | IC50 [1] [µM] | IC90 [1] [µM] | IC50 [2] [µg/mL] | radio ligand displacement in μ-opioid receptor binding assay (μ-opioid receptors) [%] | Ki (μ-opioid receptors) | IC50 (μ-opioid receptors) [µM]
1 | C/C(=C\C=C\[C@@H](C)[C@H]1CC[C@@]2(C)C3=C(CC[C@]12CO)[C@@]1(C)CC[C@H](O[C@@H]2O[C@H](CO)[C@@H](O[C@@H]4O[C@H](CO)[C@@H](O)[C@H](O)[C@H]4O)[C@H](O)[C@H]2O[C@@H]2O[C@H](CO)[C@@H](O)[C@H](O)[C@H]2O[C@@H]2O[C@@H](C)[C@H](O)[C@@H](O)[C@H]2O)C(C)(C)[C@@H]1CC3)C(=O)N[C@@H]1C(=O)O[C@H](C)[C@@H]1C [Compound 5, N-(2S, 3R, 4R-3-methyl-4-pentanolid-2-yl)-18-hydroxylanosta-8 (9), 22E, 24E-trien-27-amide-3-O-[α-L-rhamnopyranosyl-(1→2)-O-β-D-glucopyranosyl-(1→2)]-[β-D-glucopyranosyl-(1→4)]-β-D-glucopyranoside] | >10 | >10 | no antitrypanosomal activity | >10 |  |  |  |  |  |  |  | 
2 | NCCCC(N)(C(=O)O)C(F)F (stereo not drawn) [DFMO, difluoromethylornithine, reference compound] |  |  |  |  | 2.38 | 5.28 | 13.1 | 29 | > 10 |  |  | 
3 | 2α-Hydroxyheinsiagenin A 3-O-[β-D-glucopyranosyl-(1→2)]-[β-D-glucopyranosyl]-(1→4)]-β-D-glucopyranoside [Compound 4] | 3.04 | 4.64 |  | >10 |  |  |  |  |  |  |  | 
4 | Heinsiagenin A 3-O-[α-L-rhamnopyranosyl-(1→2)-β-D-glucopyranosyl-(1→2)]-β-D-glucopyranoside [Compound 1] | 9.13 | 11.05 |  | >10 |  |  |  |  |  | 65.9 | 9.94 µM | 19.9
5 | Heinsiagenin A 3-O-[α-L-rhamnopyranosyl-(1→2)-β-D-glucopyranosyl-(1→2)]-[β-D-glucopyranosyl-(1→4)]-β-D-glucopyranoside [Compound 2] | 3.08 | 4.27 |  | >10 |  |  |  |  |  | 61.0 | 0.872 µM and 0.87 µM | 1.74
6 | 2α-Hydroxyheinsiagenin A 3-O-[α-L-rhamnopyranosyl-(1→2)-β-D-glucopyranosyl-(1→2)]-β-D-glucopyranoside [Compound 3] | 2.75 | 3.53 |  | >10 |  |  |  |  |  |  |  | 
